Data from ChEMBL document CHEMBL4513216, “Probing the Open Global Health Chemical Diversity Library for Multistage-Active Starting Points for Next-Generation Antimalarials” (ACS Infect Dis, 2020).

Experiment: Toxicity liver stage against HepG2, at 10uM
Type: cell-based
Design: test concentration 10 uM, cell line HepG2-A16-CD81EGFP
Conditions: human, HepG2-A16-CD81EGFP cells; read-out: INHIBITION
Procedure, shortened: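 Uninfected HepG2-A16-CD81EGFP cells, 3 × 10^3 per well, 1536-well, plated on prespotted compound at 10 μM final, parasite-free screening media added to match infected plates; puromycin 10 μM positive, DMSO 0.5% negative; run in parallel with 48 h PbLuc assay at 37 °C, 5% CO2; viability by CellTiter-Glo luminescence, normalized to controls.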

Structure (SMILES) | cytotoxicity at 10 µM [%]
CC(C)(C)c1cc(C[C@H]2CNCC[C@H]2CC(=O)NC2CCCCC2)no1 | 2.82
Cc1cnc(N2CC[C@@H]3CN(CCC(C)C)S(=O)(=O)[C@@H]3CC2)nc1 | -3.1
Cn1nc(C#N)c2c1CN(C(=O)c1ccsc1)CCC2 | -126
CC(C)n1[nH]c(=O)c2c1NC(=O)CC2c1cccc(O)c1 (centres undefined) | 10.6
Cc1ccc(CNc2cc3[nH]c(O)nc3cc2C)cc1 | 22.2
CC(C)(CNC(=O)C(C)(C)Oc1ccc2c(c1)CCCC2=O)C(N)=O | -2.25
CNC(=O)C1Cc2ccccc2CN1C(=O)CC(C)C (centres undefined) | -150
COc1ccccc1C(C)(C)NC(=O)c1ccc(F)c(NC(C)=O)c1 | -142
NC(=O)CN(Cc1ncc(-c2ccc(Cl)cc2)o1)C1CCCC1 | -1.99
CCNC(=O)NC(=O)CNC(C)(CC)c1nc(C)cs1 (centres undefined) | 6.99
CCN(CC(F)(F)F)C(=O)C1CCCN(Cc2ccno2)C1 (centres undefined) | -2.33
CC(C)OCCC(=O)Nc1cccc(N2CCN(CC3CC3)CC2)c1 | -1.11
Cn1nc2c(cc1=O)CN(CC(=O)Nc1cc(C(C)(C)C)no1)CC2 | -4.1
O=S(=O)(CCCS(=O)(=O)c1ccc2c(c1)OCCCO2)c1ccccc1 | -2.76
COc1cccc(CN(C(=O)Nc2nncs2)C2CCC(O)CC2)c1 (centres undefined) | -0.67
O=C(c1[nH]nc(C2CC2)c1Cl)N1CCCC1 | -3.78
CC(O)CN1CCC(CN(C)Cc2ccc(C(N)=O)cc2)CC1 (centres undefined) | -1.66
CC(CNC(=O)NCc1ccsc1)CC1(C)OCCO1 (centres undefined) | 1.24
CCCc1cc(NC(=O)c2cccc(N3CCCNC3=O)c2)n[nH]1 | 3.14
COc1c(CNC2(c3ccc(Cl)cc3)CCC2)c(C)nn1C | 4.22
CC(C)C1CN(C(=O)Nc2cnn(CC(F)F)c2)CCS1 (centres undefined) | 12.6
CC(C)(CC(=O)N(CC(N)=O)C1CCCC1)c1ccccc1 | -4.95

Structure (SMILES) | cytotoxicity at 10 µM [%]
Cc1ccc(S(=O)(=O)N2CSCC2C(=O)N(C)C2CC2)cc1Cl (centres undefined) | -9.42
CCCc1nnc(NC2CCN(C3CCCC3)CC2)o1 | -2.66
CC(=O)c1ccc(NC(=O)NC(C(=O)N(C)C)C(C)C)cc1 (centres undefined) | -5.55
NS(=O)(=O)c1ccc(F)c(C(=O)NCCSC2CCCCC2)c1 | 4.69
Cc1cc(C)nc(N2CCC(c3nnc(CN(C)C)n3C3CC3)CC2)n1 | -0.578
O=C(CCc1nc(Cl)n[nH]1)N1C[C@@H](CN2CCCCCC2)[C@@H](CO)C1 | 0.152
CN(C)C(=O)N1CCn2nc(CNC(=O)CCc3ccccn3)cc2C1 | -3.32
Cc1cc(C)n(NC(=O)c2ccccc2C)c(=O)c1 | -5.05
CCN1CCOC(CNCc2ccccc2OCc2cccnc2)C1 (centres undefined) | -13.1
O=C(CCN1CCCC1=O)Nc1cnn(-c2ccccc2Cl)c1 | 5.65
Cc1nnc(CN(Cc2ccc3c(c2)OCO3)C2CCC(C)CC2)o1 (centres undefined) | -1.89
OC(CN1CCN(Cc2nc(C3CC3)no2)CC1)c1ccccc1 (centres undefined) | -10.9
CCOc1ncccc1C(=O)N1CCC(Nc2ccc(C)nn2)CC1 | -20.6
Cc1cccc(OCCN2CCCC(c3cc(C(N)=O)[nH]n3)C2)c1 (centres undefined) | -11.9
O=C(NCc1ccc(-n2cncn2)nc1)c1ccc2c(c1)CCC2 | -16.5
CN1CC(=O)N(c2cccnc2)CC12CCN(C(=O)c1cccn1C)C2 (centres undefined) | 1.14
Cc1cccc(CO[C@@H]2CC[C@H]3[C@H]2OCCN3Cc2cc(C)on2)n1 | -3.59
O=C(NCc1cncc2c1CCN(CC1CCOC1)C2)c1ccco1 (centres undefined) | -9.55
c1coc(CN2Cc3ccnn3CC(COCC3CC3)C2)c1 (centres undefined) | -153
CC(=O)N1CCCC2(CN(Cc3ccc(C)s3)CCO2)C1 (centres undefined) | 0.102
CN(Cc1ccco1)C[C@H]1OC[C@@H]2CCN(Cc3ccncc3)C[C@@H]21 | -1.62
CNC(=O)[C@@H]1CCO[C@@H]2CCN(C3CCOCC3)C[C@@H]21 | 6.67
